Where two headings read alike, the source gives them in different places.
Legend:
Assay type in all cases: cell-based, human
HUVEC = assay: In vitro anti‐proliferative assay
Procedure, shortened: (§1)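 MTT assay: 5×10³ cells per well settled 24 h, then exposed to a concentration series of test compound or DMSO for 48 h. Medium replaced with fresh medium containing 10% MTT (5 mg/mL in PBS) for 4 h at 37 °C. Formazan dissolved in DMSO, absorbance read at 570 nm. Inhibition % = (OD DMSO − OD compound)/(OD DMSO − OD blank)×100, giving IC50.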

A2780 cells = assay: Nitrite measurement in vitro; conditions: 100 μM compound, 150 min, Griess reagent
Procedure, shortened: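 A2780 cells (1×10⁷ per 10 cm dish) were exposed to 100 μM test compound for 150 min, then harvested and lysed in RIPA buffer for 30 min on ice. Lysates were mixed with Griess reagent for 30 min in the dark and read at 540 nm. Nitrite was quantified against a sodium nitrite standard curve, with diluent-treated cells as background. Mean ± SD of three independent experiments.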

Hela = assay: In vitro anti‐proliferative assay; conditions: read-out: Hela (IC50); MTT, 48 h treatment; mean of triplicate determinations
Procedure, shortened: as §1

A2780 = assay: In vitro anti‐proliferative assay; conditions: read-out: A2780 (IC50); MTT, 48 h treatment; mean of triplicate determinations
Procedure, shortened: as §1

Compound	IC50 (HUVEC; Homo sapiens, HUVEC, 48 h, read-out: HUVEC (IC50, μM))	intracellular NO production, presented as nitrite in the cell lysates (A2780 cells)	IC50 (Hela)	IC50 (HUVEC; read-out: HUVEC (IC50), MTT, 48 h treatment, mean of triplicate determinations)	IC50 (A2780)
COc1cc2c(cc1O)CC[C@@H]1[C@@H]2CC[C@]2(C)[C@@H](O)CC[C@@H]12 [compound 3, 2‐methoxyestradiol]	1.35 µM	hardly detected			
3‐Phenylsulfonyl‐4‐hydroxylethoxyl‐1,2,5‐oxadiazole 2‐Oxide [compound 21]			3.05 µM	1.48 µM	1.92 µM
